This is an account of results in PMC5909973 (ChemMedChem, 2017).

Experiment [1] addresses T1, human FPR1 (Homo sapiens, UniProt P21462).
T1 sequence (P21462 1-350): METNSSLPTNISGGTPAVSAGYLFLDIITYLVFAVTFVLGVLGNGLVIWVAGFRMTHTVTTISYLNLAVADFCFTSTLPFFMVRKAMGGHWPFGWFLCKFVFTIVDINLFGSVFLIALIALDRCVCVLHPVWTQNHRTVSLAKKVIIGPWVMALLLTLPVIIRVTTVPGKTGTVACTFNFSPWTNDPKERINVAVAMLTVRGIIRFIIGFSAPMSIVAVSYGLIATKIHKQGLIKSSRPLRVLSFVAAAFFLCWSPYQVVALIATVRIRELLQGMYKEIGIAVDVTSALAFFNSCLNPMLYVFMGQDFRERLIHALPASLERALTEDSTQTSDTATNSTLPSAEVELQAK
Briefly: Desensitization: inhibition of fMLF-induced Ca2+ mobilization in FPR1-HL60 cells. It counts as cell-based. The procedure, abridged: (§1)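 Fluo-4-loaded transfected HL-60 cells in HBSS⁺ were pretreated with DMSO vehicle or graded test compound concentrations while Ca²⁺ flux was monitored. The same wells were then challenged with 5 nM fMLF (FPR1 cells) or 5 nM WKYMVM (FPR2 cells). The second Ca²⁺ response (ex 485/em 538 nm, every 5 s for 240 s, room temperature) was taken as the measure of desensitization. Each compound was run in triplicate, with dose-response curves fitted by nonlinear regression.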

Experiment [2] relates to mouse microglial N9 cells. Briefly: ROS production in LPS-stimulated N9 cells. It counts as cell-based. To be noted: for reduction in cellular ROS level (dose dependence): N9 cells stimulated with LPS, 0.1 and 1 μM; for reduction in ROS production: N9 cells, 24 h co-incubation with LPS, compound 0.1 μM, p<0.05. In outline: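 N9 microglia seeded at 25,000 cells/well; after 3–4 h, LPS 300 ng/mL added alone or with test compound (0.1 or 1 μM), then 24 h at 37 °C. H2DCF-DA (10 μM final) added for 30 min, wells washed 3× in ice-cold PBS, read in saline at ex 480/em 520 nm. Increase over basal fluorescence; mean ± standard error, ≥3 biological replicates; one-way ANOVA with paired two-tailed t-tests, p<0.05.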

The nature of experiment [3]: ROS scavenging in cell-free non-enzymatic O2·−-generating system. To be noted: concentrations up to 20 μM; data not shown. The procedure, abridged: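 Superoxide generated non-enzymatically from phenazine methosulfate plus NADH in 0.05 M phosphate buffer, pH 7.5, with or without test compound. Detection by NBT reduction to monoformazan, followed at 560 nm and 25 °C on a plate spectrophotometer. The rate of absorbance change was taken as the read-out.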

For experiment [4], the target named is T1, human FPR1. Briefly: Ca2+ mobilization. To be noted: for Ca+2 mobilization FPR1-HL60 efficacy: normalized to 5 nM fMLF = 100%. It counts as cell-based. The procedure, abridged: (§2)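 FPR1- or FPR2-stably transfected HL-60 cells were kept in RPMI 1640 with 10% FCS and G418. Cells were loaded with Fluo-4 AM (1.25 µg/mL final) for 30 min at 37 °C in the dark, then put in HBSS with Ca²⁺/Mg²⁺ at 2×10⁵ cells/well. After test compound addition, fluorescence (ex 485/em 538 nm) was read every 5 s for 240 s at room temperature. Peak change over baseline was normalized to 5 nM fMLF (FPR1) or 5 nM WKYMVM (FPR2). Runs were in triplicate, with EC50 from nonlinear regression of 5–6 points.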
For orientation: Calcium flux is commonly read through the fluorescence of an indicator in the cells.

In a further experiment the test system is N9 cells. Briefly: MTT cytotoxicity assay in N9 cells. It counts as cell-based. To be noted: Mus musculus, N9, 24 h, read-out: MTT EC50. The procedure, abridged: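 Murine N9 microglia were grown in IMDM with 5% FBS and 2 mM glutamine at 37 °C in 5% CO₂, and seeded at 20,000 cells/well. Next day, test compound was added at 5–6 concentrations (10⁻⁸–10⁻⁴ M) in triplicate, with a DMSO vehicle control. After 24 h, MTT (0.5 mg/mL) was added for 3–4 h at 37 °C. Formazan was dissolved in DMSO/EtOH 1:1 and read at 570 and 630 nm. EC50 came from a nonlinear fit of percent absorbance change against log concentration.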

The target of experiment [5] is T2, human FPR2 (Homo sapiens, UniProt P25090).
T2 sequence (P25090 1-351): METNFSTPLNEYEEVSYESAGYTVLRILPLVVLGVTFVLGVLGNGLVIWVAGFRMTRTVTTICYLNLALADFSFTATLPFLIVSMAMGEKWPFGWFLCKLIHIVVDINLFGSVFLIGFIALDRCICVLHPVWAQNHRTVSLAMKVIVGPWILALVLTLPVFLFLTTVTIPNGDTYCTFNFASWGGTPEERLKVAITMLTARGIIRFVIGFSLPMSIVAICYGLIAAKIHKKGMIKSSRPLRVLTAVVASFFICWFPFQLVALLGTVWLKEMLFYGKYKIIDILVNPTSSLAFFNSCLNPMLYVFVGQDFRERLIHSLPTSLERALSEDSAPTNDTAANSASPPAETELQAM
Briefly: Ca2+ mobilization. To be noted: for Ca+2 mobilization FPR2-HL60 efficacy: normalized to 5 nM WKYMVM = 100%. It counts as cell-based. The procedure, abridged:
as §2

Experiment [6] concerns the target T2, human FPR2. It counts as cell-based. To be noted: for Ca+2 mobilization FPR2-HL60 max. inhibition: desensitization, pretreatment, then WKYMVM 5 nM. The procedure, abridged:
as §1

The subject of experiment [7] is FPR2. To be noted: read-out: FPR2 desensitization IC50; cited from earlier work.
Experiment [8] concerns FPR2. To be noted: FPR2 agonist WKYMVm; cited from earlier work.
Experiment [9] concerns the target FPR2. To be noted: read-out: Ki value at FPR2; cited from earlier work.
In experiment [10] the test system is FPR2. To be noted: cited from earlier work.
Another experiment has as its system ear edema. To be noted: cited from earlier work.

Regarding `O=C(Nc1ccc(Br)cc1)N[C@H](Cc1ccc(O)cc1)C(=O)NC1CCCCNC1=O` (stereo partly drawn) [(2R)-46, (2R)-2-[3-(4-Bromophenyl)ureido]-3-(4-hydroxyphenyl)-N-(2-oxoazepan-3-yl)propanamide], the “FPR1 desensitization / inhibition of fMLF-induced Ca2+ mobilization, in words” value on human FPR1 [1] (FPR1-HL60 cells, fMLF) is “able to induce FPR1 desensitization”. In addition, on human FPR1 [1] (desensitization, pretreatment, then fMLF 5 nM), the “Ca+2 mobilization FPR1-HL60 max. inhibition” value stood at 85%. In addition, in experiment [2], the “reduction in cellular ROS level (dose dependence)” value is on record as “dose-dependent reduction in cellular ROS level” and the “reduction in ROS production” value is “statistically significant reduction in ROS production”. Moreover, the “direct ROS scavenging activity” value in experiment [3] is recorded as “none of the tested compounds demonstrated ROS scavenging activity”. In addition, at human FPR1 [4], a half-maximal response (EC50) required 820 ± 370 nM and the “Ca+2 mobilization FPR1-HL60 efficacy” value is reported as 110%. Moreover, the concentration for a half-maximal effect (EC50) in the experiment on N9 cells is above 100000 nM. Further, on human FPR2 [5], the EC50 is 350 ± 120 nM and the “Ca+2 mobilization FPR2-HL60 efficacy” value is on record as 140%. In addition, the “FPR2 desensitization / block of agonist-induced Ca2+ mobilization, in words” value on human FPR2 [6] (FPR2-HL60 cells, WKYMVM) is on record as “able to induce desensitization”. The “Ca+2 mobilization FPR2-HL60 max. inhibition” value at human FPR2 [6] worked out at 100%.

Take `N#Cc1ccc(C[C@@H](NC(=O)Nc2ccc(O)cc2)C(=O)NCC2(c3ccccc3)CC2)cc1` [(R)-24, (R)-3-(4-Cyanophenyl)-2-[3-(4-hydroxyphenyl)ureido]-N-[(1-phenylcyclopropyl)methyl]propanamide]: the EC50 in the experiment on N9 cells was above 100000 nM.

For the molecule `CCCCOc1ccc(C(=O)NN2C(=O)c3ccccc3NC2c2ccc(OC)cc2)cc1` (stereo not drawn) [Quin C1, reference compound], the “reduction in ROS production” value in experiment [2] was “statistically significant reduction in ROS production”. Moreover, the IC50 with FPR2 [7] was 40 nM.

`CCCCOc1ccc(C(=O)NN2C(=O)c3ccccc3NC2c2ccc(O)cc2)cc1` (stereo not drawn) [Compound 6, Quin C7]: the “inhibition of chemotaxis induced by WKYMVm” value in the experiment with FPR2 [8] is reported as “inhibited”. Also, the Ki on FPR2 [9] is 6700 nM. The “inhibition of Ca2+ flux induced by WKYMVm” value with FPR2 [10] (FPR2 agonist WKYMVm) was “inhibited”. Besides, the “activation of Ca2+ flux” value in the experiment on FPR2 [10] (FPR2 transfected cells) is on record as “did not activate Ca^2+ flux”. Besides, in the experiment on ear edema, the “arachidonic acid-induced ear edema” value was “inhibited arachidonic acid-induced ear edema”.

In the case of `COc1ccc(NC(=O)N[C@H](Cc2ccc(O)cc2)C(=O)NCC2(c3ccccc3)CC2)cc1` [(R)-25, (R)-3-(4-Hydroxyphenyl)-2-[3-(4-methoxyphenyl)ureido]-N-[(1-phenylcyclopropyl)methyl]propanamide], in experiment [2], the “reduction in cellular ROS level (dose dependence)” value was “dose-dependent reduction in cellular ROS level” and the “reduction in ROS production” value is given as “statistically significant reduction in ROS production”. Also, the “direct ROS scavenging activity” value in experiment [3] is on record as “none of the tested compounds demonstrated ROS scavenging activity”. Moreover, at human FPR1 [4], the “Ca+2 mobilization FPR1-HL60 efficacy” value is 55%. Further, the EC50 in the experiment with N9 cells is above 100000 nM. On human FPR2 [5], the “Ca+2 mobilization FPR2-HL60 efficacy” value worked out at 90%. The “Ca+2 mobilization FPR2-HL60 max. inhibition” value at human FPR2 [6] is reported as 75%.

The term EC50 denotes the concentration that produces a half-maximal response. Broadly, the IC50 is the point on the concentration scale where inhibition reaches its midpoint. The Ki is the equilibrium dissociation constant of an inhibitor or competing ligand from its target.
